From ChEMBL document CHEMBL2429772, “Selective arylsulfonamide inhibitors of ADAM-17: hit optimization and activity in ovarian cancer cell models” (J Med Chem, 2013)

Experiments:
[1] = target: 72 kDa type IV collagenase (Homo sapiens, UniProt P08253); test: Inhibition of recombinant human MMP-2 using Mca-Lys-Pro-Leu-Gly-Leu-Dap(Dnp)-Ala-Arg-NH2 as substrate incubated for 4 hrs measured every 15 secs for 20 mins by fluorimetric assay
Outline: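 Pro-MMP-2 was activated with 2 mM APMA for 1 h at 37 °C and used at 0.56 nM final. It was preincubated with inhibitor for 4 h at 25 °C in Tris 50 mM pH 7.5 buffer containing NaCl, CaCl2, Brij-35 and 1% DMSO. Substrate was at 2 µM final, ex 325/em 400 nm, run in duplicate. IC50 was taken from initial-velocity ratios, vi/vo = 1/(1+[I]/IC50).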

[2] = target: T1, Disintegrin and metalloproteinase domain-containing protein 17 (Homo sapiens, UniProt P78536); test: Inhibition of recombinant human ADAM-17 using Mca-Lys-Pro-Leu-Gly-Leu-Dap(Dnp)-Ala-Arg-NH2 as substrate incubated for 30 mins measured every 15 secs for 20 mins by fluorimetric assay
T1 sequence (P78536 whole entry, the tested form may be a part): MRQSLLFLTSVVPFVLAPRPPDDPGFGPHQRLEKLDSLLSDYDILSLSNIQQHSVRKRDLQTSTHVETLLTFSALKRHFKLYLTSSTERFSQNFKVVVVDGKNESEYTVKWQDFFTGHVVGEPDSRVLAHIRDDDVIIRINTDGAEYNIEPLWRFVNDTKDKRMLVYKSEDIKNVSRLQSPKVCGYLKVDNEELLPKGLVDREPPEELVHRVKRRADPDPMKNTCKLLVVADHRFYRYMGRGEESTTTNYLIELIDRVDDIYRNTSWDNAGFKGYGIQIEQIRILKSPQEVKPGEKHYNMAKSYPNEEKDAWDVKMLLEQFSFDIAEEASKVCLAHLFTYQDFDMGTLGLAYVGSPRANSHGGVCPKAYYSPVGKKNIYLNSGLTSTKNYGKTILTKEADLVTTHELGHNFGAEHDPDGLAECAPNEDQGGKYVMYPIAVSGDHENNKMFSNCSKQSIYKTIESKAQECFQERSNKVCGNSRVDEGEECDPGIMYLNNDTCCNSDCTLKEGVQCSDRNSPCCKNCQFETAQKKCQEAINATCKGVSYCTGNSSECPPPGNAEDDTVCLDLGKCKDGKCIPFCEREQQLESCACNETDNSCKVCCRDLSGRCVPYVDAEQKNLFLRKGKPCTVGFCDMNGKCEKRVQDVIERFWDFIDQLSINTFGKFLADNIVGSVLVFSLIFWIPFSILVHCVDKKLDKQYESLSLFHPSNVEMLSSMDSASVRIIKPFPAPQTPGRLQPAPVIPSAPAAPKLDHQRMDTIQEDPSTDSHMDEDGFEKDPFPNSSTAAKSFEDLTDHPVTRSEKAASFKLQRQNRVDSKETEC
Outline: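 Enzyme at 5 nM final was preincubated with inhibitor for 30 min at 37 °C in Tris 25 mM pH 9, ZnCl2 25 µM, 0.005% Brij-35. Substrate was at 2 µM final. Fluorescence increase (ex 325/em 400 nm) gave initial rates, in duplicate. IC50 was derived from vi/vo = 1/(1+[I]/IC50).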

[3] = target: Matrix metalloproteinase-14 (Homo sapiens, UniProt P50281); test: Inhibition of recombinant human MMP-14 catalytic domain using Mca-Lys-Pro-Leu-Gly-Leu-Dap(Dnp)-Ala-Arg-NH2 as substrate incubated for 4 hrs measured every 15 secs for 20 mins by fluorimetric assay
Outline: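 MMP-14 catalytic domain was used at 1.0 nM final with no activation step. It was incubated with inhibitor for 4 h at 25 °C in Tris 50 mM pH 7.5 buffer with NaCl 150 mM, CaCl2 10 mM, 0.05% Brij-35 and 1% DMSO. Substrate was at 2 µM final, ex 325/em 400 nm, duplicate wells. IC50 was fitted by vi/vo = 1/(1+[I]/IC50).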

Interstitial collagenase = target: T2, Interstitial collagenase (Homo sapiens, UniProt P03956); test: Inhibition of recombinant human MMP-1 using Mca-Lys-Pro-Leu-Gly-Leu-Dap(Dnp)-Ala-Arg-NH2 as substrate incubated for 4 hrs measured every 15 secs for 20 mins by fluorimetric assay
T2 sequence (P03956 whole entry): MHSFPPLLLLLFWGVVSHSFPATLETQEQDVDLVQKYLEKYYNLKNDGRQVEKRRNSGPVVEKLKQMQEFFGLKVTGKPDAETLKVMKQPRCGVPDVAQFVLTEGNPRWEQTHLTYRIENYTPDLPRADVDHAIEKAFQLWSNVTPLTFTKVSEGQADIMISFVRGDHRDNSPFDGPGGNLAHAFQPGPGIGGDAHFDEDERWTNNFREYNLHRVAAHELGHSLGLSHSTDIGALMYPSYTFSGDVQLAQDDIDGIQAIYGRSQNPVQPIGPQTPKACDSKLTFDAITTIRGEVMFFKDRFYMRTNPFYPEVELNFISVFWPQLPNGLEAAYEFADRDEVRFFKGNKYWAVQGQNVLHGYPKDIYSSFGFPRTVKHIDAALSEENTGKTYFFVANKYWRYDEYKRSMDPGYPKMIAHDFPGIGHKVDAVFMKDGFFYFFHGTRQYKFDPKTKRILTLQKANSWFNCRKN
Outline: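 Pro-MMP-1 was activated with 2 mM APMA for 2 h at 37 °C. Enzyme (2.0 nM final) was incubated with inhibitor in Tris 50 mM pH 7.5, NaCl 150 mM, CaCl2 10 mM, 0.05% Brij-35, 1% DMSO for 4 h at 25 °C. Substrate was added at 2 µM final. Fluorescence (ex 325/em 400 nm) was read for initial rates, in duplicate. IC50 came from vi/vo = 1/(1+[I]/IC50).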

[4] = target: Matrix metalloproteinase-9 (Homo sapiens, UniProt P14780); test: Inhibition of recombinant human MMP-9 using Mca-Lys-Pro-Leu-Gly-Leu-Dap(Dnp)-Ala-Arg-NH2 as substrate incubated for 4 hrs measured every 15 secs for 20 mins by fluorimetric assay
Sequence of Matrix metalloproteinase-9 (P14780 whole entry): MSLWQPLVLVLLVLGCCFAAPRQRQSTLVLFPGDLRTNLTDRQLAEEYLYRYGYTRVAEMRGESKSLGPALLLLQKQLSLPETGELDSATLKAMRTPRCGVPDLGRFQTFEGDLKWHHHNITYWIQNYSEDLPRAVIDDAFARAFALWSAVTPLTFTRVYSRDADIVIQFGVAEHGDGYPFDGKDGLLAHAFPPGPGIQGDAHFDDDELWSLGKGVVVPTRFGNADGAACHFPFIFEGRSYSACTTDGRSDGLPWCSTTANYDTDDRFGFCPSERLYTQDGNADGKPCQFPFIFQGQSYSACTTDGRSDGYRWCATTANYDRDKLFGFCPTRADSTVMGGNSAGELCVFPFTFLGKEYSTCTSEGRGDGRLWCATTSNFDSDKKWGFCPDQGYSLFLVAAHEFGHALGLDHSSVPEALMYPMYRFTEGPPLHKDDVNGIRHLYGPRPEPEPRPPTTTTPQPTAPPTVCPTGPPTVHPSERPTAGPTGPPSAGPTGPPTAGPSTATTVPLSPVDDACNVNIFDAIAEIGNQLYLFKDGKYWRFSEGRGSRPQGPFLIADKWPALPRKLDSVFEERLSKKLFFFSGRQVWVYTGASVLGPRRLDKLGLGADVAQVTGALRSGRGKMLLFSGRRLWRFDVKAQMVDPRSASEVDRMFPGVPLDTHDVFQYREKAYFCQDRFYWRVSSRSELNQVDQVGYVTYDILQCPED
Outline: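 Pro-MMP-9 was activated with 1 mM APMA for 1 h at 37 °C and used at 1.3 nM final. Inhibitor was incubated with enzyme for 4 h at 25 °C in Tris 50 mM pH 7.5, NaCl 150 mM, CaCl2 10 mM, 0.05% Brij-35, 1% DMSO. Substrate was at 2 µM final, ex 325/em 400 nm, in duplicate. IC50 was obtained from vi/vo = 1/(1+[I]/IC50).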

[5] = target: T3, Disintegrin and metalloproteinase domain-containing protein 10 (Homo sapiens, UniProt O14672); test: Inhibition of recombinant human ADAM-10 using Mca-Lys-Pro-Leu-Gly-Leu-Dap(Dnp)-Ala-Arg-NH2 as substrate incubated for 1 hr measured every 15 secs for 20 mins by fluorimetric assay
T3 sequence (O14672 whole entry): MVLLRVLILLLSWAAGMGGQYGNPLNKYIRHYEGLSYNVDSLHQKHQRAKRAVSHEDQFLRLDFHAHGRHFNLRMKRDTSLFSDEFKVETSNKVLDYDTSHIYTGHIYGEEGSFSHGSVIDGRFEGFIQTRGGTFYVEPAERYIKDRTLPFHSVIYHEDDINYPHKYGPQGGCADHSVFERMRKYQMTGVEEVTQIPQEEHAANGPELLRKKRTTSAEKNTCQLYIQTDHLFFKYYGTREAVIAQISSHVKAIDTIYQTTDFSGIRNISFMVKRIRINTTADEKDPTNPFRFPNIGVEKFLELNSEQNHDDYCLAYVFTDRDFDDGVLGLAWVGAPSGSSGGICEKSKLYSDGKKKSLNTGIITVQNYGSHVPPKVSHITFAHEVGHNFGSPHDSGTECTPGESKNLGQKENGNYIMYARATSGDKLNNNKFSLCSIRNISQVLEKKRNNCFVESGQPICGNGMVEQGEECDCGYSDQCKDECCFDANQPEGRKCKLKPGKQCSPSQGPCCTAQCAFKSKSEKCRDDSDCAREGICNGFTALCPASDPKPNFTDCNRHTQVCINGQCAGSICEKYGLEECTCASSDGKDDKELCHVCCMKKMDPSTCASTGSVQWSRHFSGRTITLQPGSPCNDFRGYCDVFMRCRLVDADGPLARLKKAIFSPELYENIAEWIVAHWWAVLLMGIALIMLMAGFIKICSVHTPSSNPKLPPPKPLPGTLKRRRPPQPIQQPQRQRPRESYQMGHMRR
Outline: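 Enzyme at 20 nM final was preincubated with inhibitor for 1 h at 37 °C in pH 9 buffer (Tris 25 mM, ZnCl2 25 µM, 0.005% Brij-35). Substrate was at 10 µM final. Fluorescence (ex 325/em 400 nm) was followed for initial velocity, in duplicate. IC50 was calculated with vi/vo = 1/(1+[I]/IC50).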

[6] = target: T1, Disintegrin and metalloproteinase domain-containing protein 17; test: Inhibition of ADAM-17 in human SKOV3 cells transfected with luciferase gene assessed as inhibition of pervanadate-induced sALCAM release incubated for 30 mins prior to pervanadate induction measured after 90 mins by ELISA; type: cell-based, SK-OV-3
A2780 = test: Cytotoxicity against human A2780 cells assessed as cell viability at 0.01 to 10 uM after 24 to 72 hrs by MTT assay; type: cell-based; details: a2780, 10 µM
[7] = Cytotoxicity against human A2774 cells assessed as cell viability at 0.01 to 10 uM after 24 to 72 hrs by MTT assay; type: cell-based; details: a2774, 10 µM
SK-OV-3 = test: Cytotoxicity against human SKOV3 cells transfected with luciferase gene assessed as cell viability at 0.01 to 10 uM after 24 to 72 hrs by MTT assay; type: cell-based; details: sk-ov-3, 10 µM
[8] = target: T1, Disintegrin and metalloproteinase domain-containing protein 17; test: Inhibition of ADAM-17 in human A2780 cells assessed as inhibition of EGF-induced sALCAM release incubated for 30 mins prior to EGF induction measured after 18 hrs by ELISA; type: cell-based
[9] = target: T1, Disintegrin and metalloproteinase domain-containing protein 17; test: Inhibition of ADAM-17 in human A2780 cells assessed as inhibition of pervanadate-induced sALCAM release incubated for 30 mins prior to pervanadate induction measured after 90 mins by ELISA; type: cell-based
[10] = target: T1, Disintegrin and metalloproteinase domain-containing protein 17; test: Inhibition of ADAM-17 in human SKOV3 cells transfected with luciferase gene assessed as inhibition of EGF-induced sALCAM release incubated for 30 mins prior to EGF induction measured after 18 hrs by ELISA; type: cell-based, SK-OV-3
[11] = target: T1, Disintegrin and metalloproteinase domain-containing protein 17; test: Inhibition of ADAM-17 in human A2774 cells assessed as inhibition of EGF-induced sALCAM release incubated for 30 mins prior to EGF induction measured after 18 hrs by ELISA; type: cell-based
[12] = target: T1, Disintegrin and metalloproteinase domain-containing protein 17; test: Inhibition of ADAM-17 in human A2774 cells assessed as inhibition of pervanadate-induced sALCAM release incubated for 30 mins prior to pervanadate induction measured after 90 mins by ELISA; type: cell-based

Sequence of 72 kDa type IV collagenase (P08253 whole entry): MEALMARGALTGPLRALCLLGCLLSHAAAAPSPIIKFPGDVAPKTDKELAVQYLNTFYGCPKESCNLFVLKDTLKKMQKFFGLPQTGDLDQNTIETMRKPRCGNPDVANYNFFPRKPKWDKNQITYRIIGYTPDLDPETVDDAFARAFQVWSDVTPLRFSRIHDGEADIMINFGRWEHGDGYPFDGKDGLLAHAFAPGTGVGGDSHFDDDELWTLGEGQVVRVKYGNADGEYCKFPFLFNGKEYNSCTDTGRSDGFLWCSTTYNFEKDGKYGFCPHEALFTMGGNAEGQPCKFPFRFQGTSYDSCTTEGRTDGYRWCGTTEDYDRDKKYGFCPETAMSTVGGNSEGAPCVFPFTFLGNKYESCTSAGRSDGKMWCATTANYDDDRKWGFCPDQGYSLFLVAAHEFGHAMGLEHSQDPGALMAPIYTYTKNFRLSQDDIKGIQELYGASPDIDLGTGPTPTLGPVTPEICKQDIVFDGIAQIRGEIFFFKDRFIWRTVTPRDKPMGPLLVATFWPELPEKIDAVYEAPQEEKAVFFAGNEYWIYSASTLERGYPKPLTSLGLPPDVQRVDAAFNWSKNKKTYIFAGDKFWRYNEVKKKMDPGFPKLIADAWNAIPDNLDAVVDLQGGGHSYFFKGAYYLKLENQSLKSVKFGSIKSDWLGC

IC50 [1] [nM]	IC50 [2] [nM]	IC50 [3] [nM]	IC50 (Interstitial collagenase) [nM]	IC50 [4] [nM]	IC50 [5] [nM]	Compound	IC50 [6] [nM]	Activity (A2780)	Activity [7]	Activity (SK-OV-3)	IC50 [8] [nM]	IC50 [9] [nM]	IC50 [10] [nM]	IC50 [11] [nM]	IC50 [12] [nM]
125000	> 50000					O=C(O)CNS(=O)(=O)c1ccc(OCc2cc(Br)cc(Br)c2)cc1									
3800	320	170000	> 200000			COc1ccc(-c2cc(Br)cc(COc3ccc(S(=O)(=O)NCC(=O)NO)cc3)c2)cc1									
1050	500	21400	> 500000			O=C(CNS(=O)(=O)c1ccc(OCc2cc(Br)cc(-c3cccnc3)c2)cc1)NO									
1440	11	68000	370000	4400	300	O=C(NCCC[C@@H](NS(=O)(=O)c1ccc(OCc2cc(Br)cc(Br)c2)cc1)C(=O)NO)OCc1ccccc1	350	Non-toxic	Non-toxic	Non-toxic	10000	349	5640	7630	274
1.2	16	630	120000	1.4		O=C(CNS(=O)(=O)c1ccc(OCc2ccc(Br)cc2)cc1)NO									
3	145	590	32000	42		O=C(CNS(=O)(=O)c1ccc(OCc2ccc(F)cc2)cc1)NO									
7.5	200	7200	74000	37		O=C(CNS(=O)(=O)c1ccc(OCc2ccc(OC(F)(F)F)cc2)cc1)NO									
48	640	72000	> 500000	690		O=C(CNS(=O)(=O)c1ccc(OCc2ccc(-c3ccccc3)cc2)cc1)NO									
110	17	2900	28000	890		CC#CCOc1ccc(S(=O)(=O)NCC(=O)NO)cc1									

Compound	IC50 [1] [nM]	IC50 [2] [nM]	IC50 [3] [nM]	IC50 (Interstitial collagenase) [nM]	IC50 [4] [nM]	IC50 [5] [nM]	IC50 [6] [nM]	Activity (A2780)	Activity [7]	Activity (SK-OV-3)	IC50 [8] [nM]	IC50 [9] [nM]	IC50 [10] [nM]	IC50 [11] [nM]	IC50 [12] [nM]
NC(=O)NCCC[C@@H](NS(=O)(=O)c1ccc(OCc2cc(Br)cc(Br)c2)cc1)C(=O)NO				> 500000			58	Non-toxic	Non-toxic	Non-toxic	845	< 10	4270	651	45
